Experiments:
[1] = system: MDA-MB-231 cells; test: Cell viability, trypan blue exclusion; type: cell-based; details: drug 24 μM, 24-hour treatment
How it was run: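 MDA-MB-231 cells grown to 80% confluence, harvested, seeded at 1.5 × 10^5 cells/mL and left overnight. Medium replaced with FBS-free medium containing test compound at 24 μM. FBS added after 1 h, then a further 24 h exposure. Cell density counted by trypan blue exclusion. Viability (%) = treated density / DMSO-only control density × 100.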

[2] = target: untagged Asf1 (Homo sapiens, UniProt Q9Y294); test: ALPHA binding studies with Asf1; details: two different versions of ALPHA; data not shown
[3] = target: Asf1-H3/H4 (Homo sapiens, UniProt Q9Y294); test: Asf1-H3/H4 binding inhibition
Asf1-H3/H4, sequence (Q9Y294 1-155): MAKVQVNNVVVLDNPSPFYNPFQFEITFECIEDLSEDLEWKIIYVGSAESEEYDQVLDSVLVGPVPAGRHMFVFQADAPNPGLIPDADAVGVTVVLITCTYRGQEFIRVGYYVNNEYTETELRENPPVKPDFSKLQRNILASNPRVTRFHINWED

untagged Asf1, sequence (Q9Y294 1-155): as above

Row | Structure (SMILES) | Asf1-H3/H4 binding potency/activity, in words [3] | also measured
1 | COc1ccc(-c2cc([C@@H](O)[C@@H]3CCCCN3)c3ccccc3n2)cc1.Cl [Compound 1] |  | Cell viability (cytotoxicity), in words [1]: potently inhibit cell viability; Binding to untagged Asf1, in words [2]: not to bind
2 | COc1cc(/C=N/NC(=O)c2ccc(NC(C)=O)cc2)cc(Br)c1O [Compound 18] | significant loss of potency | 
3 | COc1cc(/C=N/NC(=O)C2CCOCC2)cc(Br)c1O [Compound 26] | ineffective | 
4 | COc1cc(/C=N/N(C)C(=O)c2ccc(NC(=O)c3ccccc3)cc2)cc(Br)c1O [Compound 52] | tolerated | 

The next lines start with results.

Row | Asf1-H3/H4 binding potency/activity, in words [3] | Structure (SMILES) | also measured
5 | ineffective | COc1cc(/C=N/NC(=O)C2CCNCC2)cc(Br)c1O [Compound 25] | 
6 | did not improve potency | COc1cc(/C=N/NC(=O)c2ccc(NC(=O)c3ccccc3)c(COCCN(C)C)c2)cc(Br)c1O [Compound 33] | 
7 | significant boost in potency | O=C(N/N=C/c1cc(Br)ccc1O)c1ccncc1 [Compound 47] | Assay interference (metal scavenging) ([3]; upon further analysis): false positive results

— publication PMC4437580 (Bioorganic & medicinal chemistry letters, 2014)
